Measured values: ChEMBL document CHEMBL6092224, “The Discovery and Preclinical Profile of ALG-000184, a Prodrug of the Potent Hepatitis B Virus Capsid Assembly Modulator ALG-001075” (J Med Chem, 2024)

How the values were obtained:
[1] = Metabolic stability in human liver microsomes assessed as half life at 1 uM incubated upto 60 mins in presence of NADPH; assay type: ADME, Microsome
Outline: (§1)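 Compound at 1 μM incubated at 37 °C with liver microsomes of each species for 0, 15, 30 and 60 min, with and without NADPH; half-life determined.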

[2] = Metabolic stability in mouse liver microsomes assessed as half life at 1 uM incubated upto 60 mins in presence of NADPH; assay type: ADME, Microsome; outline: as §1
Hepatitis B virus = experiment: Antiviral activity against HBV genotype D infected in human HepG2.117 cells assessed as decrease in HBV DNA production by qPCR analysis; assay type: functional, organism-based
Outline: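 HepG2.117 cells (integrated genotype D HBV genome, Tet-off promoter; kept in 1 μg/mL doxycycline) were seeded at 20,000 cells/well and given serial compound dilutions (2% DMSO) for 3 days at 37 °C. Lysates were taken in 0.33% NP40. Intracellular HBV DNA was quantified by qPCR and EC50/EC90 derived. For serum shift, 40% human serum was present during incubation. Mean ± SEM, n=3 (serum) or 13.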

[3] = Metabolic stability in rat liver microsomes assessed as half life at 1 uM incubated upto 60 mins in presence of NADPH; assay type: ADME, Microsome; outline: as §1
[4] = Metabolic stability in dog liver microsomes assessed as half life at 1 uM incubated upto 60 mins in presence of NADPH; assay type: ADME, Canis lupus familiaris, Microsome; outline: as §1
[5] = Metabolic stability in Cynomolgous monkey liver microsomes assessed as half life at 1 uM incubated upto 60 mins in presence of NADPH; assay type: ADME, Macaca fascicularis, Microsome; settings: cynomolgus monkey; outline: as §1
[6] = Metabolic stability in mouse plasma assessed as half life; assay type: ADME, cell-free
[7] = Metabolic stability in rat plasma assessed as half life; assay type: ADME, cell-free
[8] = Metabolic stability in dog plasma assessed as half life; assay type: ADME, cell-free, Canis lupus familiaris
[9] = Metabolic stability in Cynomolgous monkey plasma assessed as half life; assay type: ADME, cell-free, Macaca fascicularis; settings: cynomolgus monkey
[10] = Metabolic stability in human plasma assessed as half life; assay type: ADME, cell-free
Cytochrome P450 1A2 = Cytochrome P450 1A2 (Homo sapiens, UniProt P05177); experiment: Inhibition of CYP1A2 in human liver microsomes in presence of NADPH; assay type: ADME, Microsome
Sequence of Cytochrome P450 1A2 (P05177 whole entry, canonical isoform): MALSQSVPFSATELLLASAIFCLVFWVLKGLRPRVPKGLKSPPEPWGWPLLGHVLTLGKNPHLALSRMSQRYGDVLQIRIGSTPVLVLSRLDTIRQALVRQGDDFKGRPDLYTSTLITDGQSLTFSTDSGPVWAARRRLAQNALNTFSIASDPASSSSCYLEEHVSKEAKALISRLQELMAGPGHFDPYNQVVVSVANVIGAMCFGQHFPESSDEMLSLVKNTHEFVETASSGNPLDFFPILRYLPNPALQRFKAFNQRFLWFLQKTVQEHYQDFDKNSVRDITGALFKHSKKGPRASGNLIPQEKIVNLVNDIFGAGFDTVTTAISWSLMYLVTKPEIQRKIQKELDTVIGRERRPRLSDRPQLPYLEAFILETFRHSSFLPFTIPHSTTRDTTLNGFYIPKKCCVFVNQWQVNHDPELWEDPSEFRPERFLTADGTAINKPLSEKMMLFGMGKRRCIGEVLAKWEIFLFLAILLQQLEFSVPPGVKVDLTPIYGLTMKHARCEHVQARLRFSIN
Outline: (§2)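 Pooled human liver microsomes with CYP isoform-specific probe substrates, in 100 mM potassium phosphate pH 7.4, 3 mM MgCl2 and 1 mM NADPH, at 37 °C. Final test ranges were 0.069–50 μM or 0.03–100 μM; IC50 was determined.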

Cytochrome P450 2B6 = molecular target: T1, Cytochrome P450 2B6 (Homo sapiens, UniProt P20813); experiment: Inhibition of CYP2B6 in human liver microsomes in presence of NADPH; assay type: ADME, Microsome; outline: as §2
T1 sequence (P20813 whole entry): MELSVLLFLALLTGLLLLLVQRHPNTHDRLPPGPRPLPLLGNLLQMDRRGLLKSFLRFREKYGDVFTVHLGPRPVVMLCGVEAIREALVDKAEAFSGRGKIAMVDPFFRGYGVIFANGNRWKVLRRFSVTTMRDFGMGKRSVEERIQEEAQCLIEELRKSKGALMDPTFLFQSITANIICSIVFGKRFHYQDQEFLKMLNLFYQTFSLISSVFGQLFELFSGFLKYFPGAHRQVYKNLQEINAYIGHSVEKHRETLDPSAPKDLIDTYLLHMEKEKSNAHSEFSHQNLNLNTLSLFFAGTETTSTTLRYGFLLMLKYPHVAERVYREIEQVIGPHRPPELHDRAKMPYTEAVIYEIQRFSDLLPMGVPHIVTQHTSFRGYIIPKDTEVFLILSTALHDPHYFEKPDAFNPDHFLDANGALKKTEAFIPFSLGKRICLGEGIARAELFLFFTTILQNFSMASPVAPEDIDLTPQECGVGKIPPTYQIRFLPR

Cytochrome P450 2C8 = Cytochrome P450 2C8 (Homo sapiens, UniProt P10632); experiment: Inhibition of CYP2C8 in human liver microsomes in presence of NADPH; assay type: ADME, Microsome; outline: as §2
Sequence of Cytochrome P450 2C8 (P10632 whole entry): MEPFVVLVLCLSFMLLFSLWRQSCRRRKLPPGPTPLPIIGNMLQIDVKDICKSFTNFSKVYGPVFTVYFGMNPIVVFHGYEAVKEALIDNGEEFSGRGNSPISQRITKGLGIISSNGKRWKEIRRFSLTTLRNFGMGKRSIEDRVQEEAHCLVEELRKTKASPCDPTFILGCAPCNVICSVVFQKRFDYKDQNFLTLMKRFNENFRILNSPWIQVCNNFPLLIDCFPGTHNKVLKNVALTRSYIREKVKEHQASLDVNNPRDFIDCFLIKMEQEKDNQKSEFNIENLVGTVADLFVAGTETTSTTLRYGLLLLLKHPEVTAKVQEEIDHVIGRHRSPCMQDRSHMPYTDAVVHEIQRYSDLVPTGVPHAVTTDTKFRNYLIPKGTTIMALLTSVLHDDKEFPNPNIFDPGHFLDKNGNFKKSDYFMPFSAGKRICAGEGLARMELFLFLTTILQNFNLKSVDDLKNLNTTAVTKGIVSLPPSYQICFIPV

Cytochrome P450 2C9 = Cytochrome P450 2C9 (Homo sapiens, UniProt P11712); experiment: Inhibition of CYP2C9 in human liver microsomes in presence of NADPH; assay type: ADME, Microsome; outline: as §2
Sequence of Cytochrome P450 2C9 (P11712 whole entry): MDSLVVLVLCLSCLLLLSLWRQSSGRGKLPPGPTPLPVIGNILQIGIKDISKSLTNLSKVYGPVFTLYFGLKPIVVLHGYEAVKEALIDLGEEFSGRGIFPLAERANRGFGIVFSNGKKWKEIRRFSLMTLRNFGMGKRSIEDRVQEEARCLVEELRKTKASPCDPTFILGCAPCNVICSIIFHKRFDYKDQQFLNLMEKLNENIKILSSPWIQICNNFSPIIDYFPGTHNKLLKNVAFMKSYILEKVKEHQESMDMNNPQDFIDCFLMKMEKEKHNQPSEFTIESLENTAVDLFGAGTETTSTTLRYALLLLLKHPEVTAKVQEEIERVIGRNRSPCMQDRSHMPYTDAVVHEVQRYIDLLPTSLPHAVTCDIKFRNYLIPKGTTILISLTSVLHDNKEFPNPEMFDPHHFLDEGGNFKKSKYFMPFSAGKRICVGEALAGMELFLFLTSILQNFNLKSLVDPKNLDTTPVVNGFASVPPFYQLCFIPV

Cytochrome P450 2C19 = Cytochrome P450 2C19 (Homo sapiens, UniProt P33261); experiment: Inhibition of CYP2C19 in human liver microsomes in presence of NADPH; assay type: ADME, Microsome; outline: as §2
Sequence of Cytochrome P450 2C19 (P33261 whole entry): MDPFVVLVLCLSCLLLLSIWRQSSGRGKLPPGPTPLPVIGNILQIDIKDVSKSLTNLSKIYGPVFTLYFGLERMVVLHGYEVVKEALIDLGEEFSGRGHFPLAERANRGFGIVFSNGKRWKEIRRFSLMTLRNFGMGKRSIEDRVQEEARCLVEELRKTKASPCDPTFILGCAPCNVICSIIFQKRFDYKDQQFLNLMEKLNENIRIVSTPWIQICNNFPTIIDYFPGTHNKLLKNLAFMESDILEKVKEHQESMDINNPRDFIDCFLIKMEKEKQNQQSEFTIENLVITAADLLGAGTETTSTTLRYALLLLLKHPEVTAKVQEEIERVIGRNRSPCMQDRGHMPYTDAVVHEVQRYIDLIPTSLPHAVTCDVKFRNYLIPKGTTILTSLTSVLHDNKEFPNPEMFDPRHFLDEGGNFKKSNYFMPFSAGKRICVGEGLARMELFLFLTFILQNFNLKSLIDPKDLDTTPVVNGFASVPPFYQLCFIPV

Cytochrome P450 2D6 = Cytochrome P450 2D6 (Homo sapiens, UniProt P10635); experiment: Inhibition of CYP2D6 in human liver microsomes in presence of NADPH; assay type: ADME, Microsome; outline: as §2
Sequence of Cytochrome P450 2D6 (P10635 whole entry): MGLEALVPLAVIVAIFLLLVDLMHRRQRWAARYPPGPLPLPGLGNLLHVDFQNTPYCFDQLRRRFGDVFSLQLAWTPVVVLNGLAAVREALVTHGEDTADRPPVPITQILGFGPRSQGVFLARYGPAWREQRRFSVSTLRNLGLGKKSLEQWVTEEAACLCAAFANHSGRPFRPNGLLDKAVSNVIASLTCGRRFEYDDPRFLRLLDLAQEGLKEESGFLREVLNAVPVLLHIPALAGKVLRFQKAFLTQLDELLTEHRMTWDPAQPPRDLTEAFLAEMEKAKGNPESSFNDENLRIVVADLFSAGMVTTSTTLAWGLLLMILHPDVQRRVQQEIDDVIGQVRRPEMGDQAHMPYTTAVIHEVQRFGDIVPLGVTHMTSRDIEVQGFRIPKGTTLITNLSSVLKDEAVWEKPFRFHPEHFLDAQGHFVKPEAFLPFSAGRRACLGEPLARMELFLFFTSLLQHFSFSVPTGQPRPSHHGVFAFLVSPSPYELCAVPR

Cytochrome P450 3A4 = Cytochrome P450 3A4 (Homo sapiens, UniProt P08684); experiment: Inhibition of CYP3A4 in human liver microsomes in presence of NADPH; assay type: ADME, Microsome
Sequence of Cytochrome P450 3A4 (P08684 whole entry): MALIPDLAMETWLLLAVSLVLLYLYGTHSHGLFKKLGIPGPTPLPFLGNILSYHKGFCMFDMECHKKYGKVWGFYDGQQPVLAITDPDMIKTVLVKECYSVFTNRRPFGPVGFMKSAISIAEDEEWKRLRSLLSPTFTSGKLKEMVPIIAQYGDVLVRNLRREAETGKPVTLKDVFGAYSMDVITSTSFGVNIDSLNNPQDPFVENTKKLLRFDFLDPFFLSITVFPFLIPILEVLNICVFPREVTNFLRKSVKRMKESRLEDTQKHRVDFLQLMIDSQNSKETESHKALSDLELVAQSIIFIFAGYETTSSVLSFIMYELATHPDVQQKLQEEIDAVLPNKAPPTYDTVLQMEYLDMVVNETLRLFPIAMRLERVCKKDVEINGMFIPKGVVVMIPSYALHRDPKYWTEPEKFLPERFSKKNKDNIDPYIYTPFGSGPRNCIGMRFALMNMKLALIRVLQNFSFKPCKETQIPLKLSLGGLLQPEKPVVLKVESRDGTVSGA
Outline: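 Pooled human liver microsomes in 100 mM potassium phosphate pH 7.4, 3 mM MgCl2, 1 mM NADPH, 37 °C, with CYP3A4-specific probe substrate; test compound over 0.069–50 μM or 0.03–100 μM final, IC50 derived.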

UGT1A1 = UGT1A1 (Homo sapiens, UniProt P22309); experiment: Inhibition of recombinant human UGT1A1 at 10 uM in presence of UDPGA relative to control
Outline: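 Recombinant human UGT1A1 at 0.05 mg/mL with 5 mM UDPGA cofactor, 10 min incubation; test compound at single 10 μM concentration.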

[11] = molecular target: Solute carrier organic anion transporter family member 1B1 (Homo sapiens, UniProt Q9Y6L6); experiment: Inhibition of OATP1B1 (unknown origin) transfected in HEK293 cells; assay type: cell-based
Outline: (§3)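 HEK-293 cells transfected with the uptake transporter; uptake of known probe substrates measured with test compound at eight concentrations (0.0229–50.0 μM or 0.0457–100 μM); inhibition at each concentration used to calculate IC50.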

[12] = molecular target: Solute carrier organic anion transporter family member 1B3 (Homo sapiens, UniProt Q9NPD5); experiment: Inhibition of OATP1B3 (unknown origin) transfected in HEK293 cells; assay type: cell-based; outline: as §3
Sequence of Solute carrier organic anion transporter family member 1B3 (Q9NPD5 whole entry): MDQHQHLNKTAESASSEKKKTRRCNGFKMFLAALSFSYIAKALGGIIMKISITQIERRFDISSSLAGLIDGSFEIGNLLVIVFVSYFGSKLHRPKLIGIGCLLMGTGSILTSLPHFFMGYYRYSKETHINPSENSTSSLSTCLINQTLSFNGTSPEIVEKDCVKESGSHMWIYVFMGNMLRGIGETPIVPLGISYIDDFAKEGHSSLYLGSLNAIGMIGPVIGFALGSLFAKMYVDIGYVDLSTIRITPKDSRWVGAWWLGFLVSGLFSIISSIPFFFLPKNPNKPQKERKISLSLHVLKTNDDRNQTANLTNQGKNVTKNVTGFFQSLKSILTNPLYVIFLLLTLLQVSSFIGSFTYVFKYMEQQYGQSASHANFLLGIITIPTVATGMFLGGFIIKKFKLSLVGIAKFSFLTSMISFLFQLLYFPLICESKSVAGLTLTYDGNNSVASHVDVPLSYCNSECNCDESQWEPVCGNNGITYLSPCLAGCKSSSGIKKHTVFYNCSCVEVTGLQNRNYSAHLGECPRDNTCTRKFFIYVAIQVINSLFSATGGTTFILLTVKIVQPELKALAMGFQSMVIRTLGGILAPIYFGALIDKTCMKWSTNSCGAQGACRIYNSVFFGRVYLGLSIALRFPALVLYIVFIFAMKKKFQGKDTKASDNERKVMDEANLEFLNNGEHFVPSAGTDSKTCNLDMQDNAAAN

[13] = Mutagenicity in Salmonella typhimurium TA98 by Ames test; assay type: toxicity; settings: salmonella enterica subsp. enterica serovar typhimurium
[14] = Mutagenicity in Salmonella typhimurium TA100 by Ames test; assay type: toxicity; settings: salmonella enterica subsp. enterica serovar typhimurium
[15] = Mutagenicity in Salmonella typhimurium TA1535 by Ames test; assay type: toxicity; settings: salmonella enterica subsp. enterica serovar typhimurium
[16] = Mutagenicity in Salmonella typhimurium TA97a by Ames test; assay type: toxicity; settings: salmonella enterica subsp. enterica serovar typhimurium
[17] = Mutagenicity in Salmonella […] by Ames test; assay type: toxicity; settings: salmonella enterica subsp. enterica serovar typhimurium
[18] = Genotoxicity in human TK6 cells measured for 4 to 27 hrs by micronucleus test; assay type: toxicity, cell-based; settings: time 4-27 hrs
[19] = molecular target: Voltage-gated inwardly rectifying potassium channel KCNH2 (Homo sapiens, UniProt Q12809); experiment: Inhibition of hERG expressed in mammalian cells at 10 uM by automated patch-clamp method; assay type: toxicity, cell-based
Sequence of Voltage-gated inwardly rectifying potassium channel KCNH2 (Q12809 whole entry): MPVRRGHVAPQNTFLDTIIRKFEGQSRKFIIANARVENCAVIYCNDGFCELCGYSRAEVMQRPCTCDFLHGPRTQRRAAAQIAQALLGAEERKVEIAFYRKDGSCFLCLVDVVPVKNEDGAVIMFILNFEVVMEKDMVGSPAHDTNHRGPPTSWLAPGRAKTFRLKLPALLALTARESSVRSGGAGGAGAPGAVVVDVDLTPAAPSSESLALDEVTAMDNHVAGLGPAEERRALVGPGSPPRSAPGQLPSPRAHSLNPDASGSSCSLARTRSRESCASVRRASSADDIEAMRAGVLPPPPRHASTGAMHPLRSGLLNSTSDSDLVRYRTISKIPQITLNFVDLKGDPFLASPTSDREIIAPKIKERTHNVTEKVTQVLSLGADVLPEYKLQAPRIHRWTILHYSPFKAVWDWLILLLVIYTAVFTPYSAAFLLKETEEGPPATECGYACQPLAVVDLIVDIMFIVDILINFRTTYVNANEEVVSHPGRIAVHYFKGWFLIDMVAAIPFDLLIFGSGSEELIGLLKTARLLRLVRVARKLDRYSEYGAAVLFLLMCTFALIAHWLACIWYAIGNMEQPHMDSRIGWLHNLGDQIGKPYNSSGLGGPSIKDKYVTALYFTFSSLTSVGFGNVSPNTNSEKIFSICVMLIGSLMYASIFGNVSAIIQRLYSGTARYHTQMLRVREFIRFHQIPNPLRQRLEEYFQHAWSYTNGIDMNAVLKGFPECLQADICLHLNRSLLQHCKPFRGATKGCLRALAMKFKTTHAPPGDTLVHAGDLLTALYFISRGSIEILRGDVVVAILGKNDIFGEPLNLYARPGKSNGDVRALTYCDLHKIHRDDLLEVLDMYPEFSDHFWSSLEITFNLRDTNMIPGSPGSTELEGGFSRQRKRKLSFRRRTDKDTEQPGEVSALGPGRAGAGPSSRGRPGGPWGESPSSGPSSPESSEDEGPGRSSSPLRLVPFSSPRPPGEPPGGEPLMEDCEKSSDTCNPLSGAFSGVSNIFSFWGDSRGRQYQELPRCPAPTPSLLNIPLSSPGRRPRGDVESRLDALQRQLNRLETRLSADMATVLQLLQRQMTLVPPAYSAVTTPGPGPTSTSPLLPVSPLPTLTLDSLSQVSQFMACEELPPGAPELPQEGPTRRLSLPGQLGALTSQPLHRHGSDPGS
Outline: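 Currents of hERG, Nav1.5 or Cav1.2 channels expressed in mammalian cells recorded by automated patch clamp (QPatch 48) at room temperature.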

[20] = Half life in Beagle dog at 1 mg/kg, iv by LC-MS/MS analysis; assay type: ADME, organism-based, Canis lupus familiaris; settings: in vivo
Outline: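 Single dose to fasted male C57BL6 mice, Sprague-Dawley rats, beagle dogs and cynomolgus monkeys, either IV at 1 mg/kg or PO as a solution at 5 mg/kg, in 80% PEG 400 in water. Plasma concentrations were measured by LC-MS/MS. PK parameters come from noncompartmental analysis using nominal doses and nominal sampling times.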

Compound | half-life at 1 µM [1] [h] | half-life at 1 µM [2] [h] | EC50 (Hepatitis B virus) [µM] | half-life at 1 µM [3] [h] | half-life at 1 µM [4] [h] | half-life at 1 µM [5] [h] | half-life [6] [h] | half-life [7] [h] | half-life [8] [h] | half-life [9] [h] | half-life [10] [h] | IC50 (Cytochrome P450 1A2) [µM] | IC50 (Cytochrome P450 2B6) [µM] | IC50 (Cytochrome P450 2C8) [µM] | IC50 (Cytochrome P450 2C9) [µM] | IC50 (Cytochrome P450 2C19) [µM] | IC50 (Cytochrome P450 2D6) [µM] | IC50 (Cytochrome P450 3A4) [µM] | inhibition at 10 µM (UGT1A1) [%] | IC50 [11] [µM] | other results
C#CC1(N(COP(=O)([O-])[O-])C(=O)C(=O)c2c(C)c(C(=O)Nc3ccc(F)c(C#N)c3)n(C)c2C)COC1.[Na+].[Na+] | > 1 | > 1 | 0.00145 | > 1 | > 1 | > 1 | > 4 | > 4 | > 4 | > 4 | > 4 | > 100 | > 100 | > 100 | > 100 | > 100 | > 100 | > 100 | 11.2 | ~50 | IC50 [12]: ~50 µM; Activity [13]: Non-toxic; Activity [14]: Non-toxic; Activity [15]: Non-toxic; Activity [16]: Non-toxic; Activity [17]: Non-toxic; Activity [18]: Non-toxic; IC50 [19]: > 300 µM
C#CC1(NC(=O)C(=O)c2c(C)c(C(=O)Nc3ccc(F)c(C#N)c3)n(C)c2C)COC1 | > 1 | > 1 | 0.00063 | > 1 | > 1 | > 1 | > 4 | > 4 | > 4 | > 4 | > 4 | > 50 | > 50 | 48.6 | > 50 | > 50 | > 50 | > 50 | 7.3 | > 11.8 | EC90 (Hepatitis B virus): 0.00317 µM; half-life [20]: 6.38 h; IC50 [12]: > 11.8 µM; Activity [13]: Non-toxic; Activity [14]: Non-toxic; Activity [15]: Non-toxic; Activity [16]: Non-toxic; Activity [17]: Non-toxic; Activity [18]: Non-toxic; IC50 [19]: > 10 µM
